Source: ChEMBL document CHEMBL1781887, “Sulfoximine-substituted trifluoromethylpyrimidine analogs as inhibitors of proline-rich tyrosine kinase 2 (PYK2) show reduced hERG activity” (Bioorg Med Chem Lett, 2009)

Legend:
[1] = (§1) Apparent permeability from apical to basolateral side of MDCK cells; assay type: ADME, cell-based, Canis lupus familiaris; conditions: dog
In short: (§2)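 Madin–Darby canine kidney cell monolayers. Permeability measured in the apical-to-basolateral direction and reported as Papp.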

hERG (KCNH2) = hERG (KCNH2) (Homo sapiens, UniProt Q12809); assay: Inhibition of [3H]dofetilide binding to human ERG expressed in HEK293 cells at 10 uM; assay type: cell-based; conditions: HEK293 cells that express human ERG, probe [3H]dofetilide
hERG (KCNH2), sequence (Q12809 whole entry): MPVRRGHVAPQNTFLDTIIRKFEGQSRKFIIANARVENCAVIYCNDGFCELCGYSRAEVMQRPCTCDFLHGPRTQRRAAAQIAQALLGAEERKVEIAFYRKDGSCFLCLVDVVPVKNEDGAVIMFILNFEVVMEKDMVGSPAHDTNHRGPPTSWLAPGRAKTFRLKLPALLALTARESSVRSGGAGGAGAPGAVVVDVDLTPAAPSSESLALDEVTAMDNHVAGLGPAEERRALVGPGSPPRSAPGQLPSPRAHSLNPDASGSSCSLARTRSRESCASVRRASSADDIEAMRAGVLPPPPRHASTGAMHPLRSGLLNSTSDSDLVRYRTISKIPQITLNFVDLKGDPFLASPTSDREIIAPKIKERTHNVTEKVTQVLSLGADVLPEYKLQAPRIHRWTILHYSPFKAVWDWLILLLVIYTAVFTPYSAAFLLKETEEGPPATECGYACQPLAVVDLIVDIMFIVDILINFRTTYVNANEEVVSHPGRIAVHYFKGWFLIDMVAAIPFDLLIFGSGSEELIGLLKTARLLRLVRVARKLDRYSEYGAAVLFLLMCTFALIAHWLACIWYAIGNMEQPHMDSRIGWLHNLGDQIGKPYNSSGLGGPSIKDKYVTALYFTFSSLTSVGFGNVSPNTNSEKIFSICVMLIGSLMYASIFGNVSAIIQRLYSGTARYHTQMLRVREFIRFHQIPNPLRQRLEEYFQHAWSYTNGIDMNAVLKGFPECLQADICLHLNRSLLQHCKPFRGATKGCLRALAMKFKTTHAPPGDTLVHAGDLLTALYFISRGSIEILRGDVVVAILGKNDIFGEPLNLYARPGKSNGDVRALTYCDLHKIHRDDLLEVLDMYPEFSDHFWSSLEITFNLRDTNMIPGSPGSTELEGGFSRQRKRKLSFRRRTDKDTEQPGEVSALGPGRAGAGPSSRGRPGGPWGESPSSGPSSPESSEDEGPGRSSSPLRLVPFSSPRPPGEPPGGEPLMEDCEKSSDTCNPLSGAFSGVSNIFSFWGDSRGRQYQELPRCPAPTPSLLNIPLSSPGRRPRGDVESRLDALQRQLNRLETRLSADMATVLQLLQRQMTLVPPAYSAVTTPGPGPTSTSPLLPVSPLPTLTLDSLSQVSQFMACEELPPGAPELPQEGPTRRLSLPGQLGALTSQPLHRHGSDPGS

[2] = Hepatic extraction ratio in human liver microsomes; assay type: ADME, Microsome; conditions: read-out: ERH
[3] = target: T1, Protein-tyrosine kinase 2-beta (Homo sapiens, UniProt Q14289); assay: Inhibition of PYK2 by PYK2-LI-COR cellular assay
T1 sequence (Q14289 whole entry): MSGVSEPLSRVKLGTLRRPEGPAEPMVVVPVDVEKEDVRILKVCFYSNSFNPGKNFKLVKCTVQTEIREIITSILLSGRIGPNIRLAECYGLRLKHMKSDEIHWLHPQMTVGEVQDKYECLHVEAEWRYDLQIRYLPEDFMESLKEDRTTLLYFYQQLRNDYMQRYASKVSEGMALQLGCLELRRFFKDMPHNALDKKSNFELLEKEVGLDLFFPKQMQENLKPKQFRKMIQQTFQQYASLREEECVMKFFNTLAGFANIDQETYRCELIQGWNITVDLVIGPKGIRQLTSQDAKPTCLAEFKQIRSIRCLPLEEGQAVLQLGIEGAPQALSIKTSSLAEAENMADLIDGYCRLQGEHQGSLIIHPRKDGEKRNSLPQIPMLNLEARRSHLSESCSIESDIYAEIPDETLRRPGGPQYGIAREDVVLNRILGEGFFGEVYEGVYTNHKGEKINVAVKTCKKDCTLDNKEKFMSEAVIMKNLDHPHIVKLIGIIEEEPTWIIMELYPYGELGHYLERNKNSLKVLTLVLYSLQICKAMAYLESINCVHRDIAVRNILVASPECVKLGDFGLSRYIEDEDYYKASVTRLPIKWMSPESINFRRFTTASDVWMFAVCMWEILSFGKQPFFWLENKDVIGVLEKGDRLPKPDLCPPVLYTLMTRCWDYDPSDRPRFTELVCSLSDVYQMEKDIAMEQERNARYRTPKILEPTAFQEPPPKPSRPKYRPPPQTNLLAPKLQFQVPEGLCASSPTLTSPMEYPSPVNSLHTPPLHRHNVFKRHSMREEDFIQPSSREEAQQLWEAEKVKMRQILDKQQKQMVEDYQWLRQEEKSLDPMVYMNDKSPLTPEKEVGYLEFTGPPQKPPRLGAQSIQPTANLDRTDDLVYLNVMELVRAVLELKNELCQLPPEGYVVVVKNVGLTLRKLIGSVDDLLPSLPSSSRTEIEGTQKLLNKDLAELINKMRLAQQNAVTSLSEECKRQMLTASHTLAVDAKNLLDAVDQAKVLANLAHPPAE

[4] = target: T1, Protein-tyrosine kinase 2-beta; assay: Inhibition of PYK2 assessed as reduction in peptide substrate phosphorylation by fluorimetric method
[5] = Volume of distribution at steady state in Sprague-Dawley rat at 1 mg/kg, iv; assay type: ADME, organism-based; set-up: dose 1 mg/kg, route intravenous; conditions: in vivo, read-out: Vdss
In short: (§3)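 Sprague–Dawley rats given 1.0 mg/kg iv. CL and Vdss obtained by non-compartmental fit of the plasma concentration–time profiles. Values are means of two experiments.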

[6] = Clearance in Sprague-Dawley rat at 1 mg/kg, iv; assay type: ADME, organism-based; set-up: dose 1 mg/kg, route intravenous; conditions: in vivo; in short: as §3
[7] = Fraction unbound in rat plasma at 1 ug/mL; assay type: ADME, cell-free
In short: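 Rat plasma protein binding measured in vivo at a drug concentration of 1 μg/mL. Result expressed as fraction unbound (fu).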

[8] = Lipophilicity, log D of the compound at pH 7.4; assay type: physicochemical; conditions: buffer
[9] = Mean residence time in Sprague-Dawley rat; assay type: ADME, organism-based; conditions: in vivo
MDCK = assay: as §1; assay type: ADME, cell-based, Canis lupus familiaris; conditions: dog; in short: as §2
Rattus norvegicus = assay: Average free plasma concentration in Sprague-Dawley rat at 10 mg/kg, po; assay type: ADME, organism-based; set-up: dose 10 mg/kg, route oral; conditions: in vivo
In short: (§4)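 Sprague–Dawley rats given a single 10 mg/kg oral dose. Cmax and AUCinf taken from the plasma concentration–time profile. Cave calculated as AUCinf divided by the dosing interval in h. Free concentration refers to the unbound fraction in plasma. Values are means of two experiments.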

[10] = Oral bioavailability in Sprague-Dawley rat at 10 mg/kg, po; assay type: ADME, organism-based; conditions: in vivo
[11] = Cmax in Sprague-Dawley rat at 10 mg/kg, po; assay type: ADME, organism-based; set-up: dose 10 mg/kg, route oral; conditions: in vivo; in short: as §4
[12] = AUC (infinity) in Sprague-Dawley rat at 10 mg/kg, po; assay type: ADME, organism-based; set-up: time infinity, dose 10 mg/kg, route oral; conditions: plasma; in short: as §4

## CN(C)[C@@H]1CCC[C@H]1Nc1nc(Nc2ccc(S(=O)(=O)NC3CC3)cc2)ncc1C(F)(F)F
[1]
  Papp A→B: 4.8 ×10⁻⁶ cm/s
hERG (KCNH2)
  inhibition at 10 µM: 76%

## CC[S+]([O-])(=NC)c1ccc(Nc2ncc(C(F)(F)F)c(N[C@@H]3CCC[C@H]3N(C)C)n2)cc1 (stereo partly drawn)
[2]
  hepatic extraction ratio: 0.58
[1]
  Papp A→B: 7.8 ×10⁻⁶ cm/s
[3]
  IC50: 24 nM
[4]
  IC50: 21 nM
hERG (KCNH2)
  inhibition at 10 µM: 2%

## CN(c1ccccc1CNc1nc(Nc2ccc3c(c2)CC(=O)N3)ncc1C(F)(F)F)S(C)(=O)=O
[1]
  Papp A→B: 9.2 ×10⁻⁶ cm/s
hERG (KCNH2)
  inhibition at 10 µM: 41%

## CNS(=O)(=O)c1ccc(Nc2ncc(C(F)(F)F)c(N[C@@H]3CCC[C@H]3N(C)C)n2)cc1
[1]
  Papp A→B: 5.3 ×10⁻⁶ cm/s
hERG (KCNH2)
  inhibition at 10 µM: 50%

## CN(C)[C@@H]1CCC[C@H]1Nc1nc(Nc2ccc(S(C)(=O)=O)cc2)ncc1C(F)(F)F
[5]
  Vd: 13 L/kg
[6]
  clearance: 42 mL/min/kg
[1]
  Papp A→B: 9.5 ×10⁻⁶ cm/s
[7]
  fraction unbound at 1 ug/mL: 0.3
[8]
  logD: 1.5
[9]
  MRT: 3.7 h

## CN=[S+](C)([O-])c1ccc(Nc2ncc(C(F)(F)F)c(N[C@@H]3CCC[C@H]3N(C)C)n2)cc1 (mixture of isomers)
[1]
  Papp A→B: 4.4 ×10⁻⁶ cm/s

## CCN=[S+](C)([O-])c1ccc(Nc2ncc(C(F)(F)F)c(N[C@@H]3CCC[C@H]3N(C)C)n2)cc1 (mixture of isomers)
[1]
  Papp A→B: 4.7 ×10⁻⁶ cm/s
hERG (KCNH2)
  inhibition at 10 µM: 5.9%

## CC(C)N=[S+](C)([O-])c1ccc(Nc2ncc(C(F)(F)F)c(N[C@@H]3CCC[C@H]3N(C)C)n2)cc1 (mixture of isomers)
[2]
  hepatic extraction ratio: 0.78
[1]
  Papp A→B: 6.6 ×10⁻⁶ cm/s
[3]
  IC50: 34 nM
[4]
  IC50: 22 nM
hERG (KCNH2)
  inhibition at 10 µM: 8.4%

## CN(C)[C@@H]1CCC[C@H]1Nc1nc(Nc2ccc([S+](C)(=N)[O-])cc2)ncc1C(F)(F)F (mixture of isomers)
[2]
  hepatic extraction ratio: < 0.29
[1]
  Papp A→B: 1 ×10⁻⁶ cm/s
[3]
  IC50: 320 nM
[4]
  IC50: 65 nM
hERG (KCNH2)
  inhibition at 10 µM: 12%

## CN=[S+](C)([O-])c1ccc(Nc2ncc(C(F)(F)F)c(N[C@@H]3CCC[C@H]3N(C)C)n2)cc1 (stereo in doubt; (R)-14a)
MDCK
  Papp: 5.7 ×10⁻⁶ cm/s

## CCN=[S+](C)([O-])c1ccc(Nc2ncc(C(F)(F)F)c(N[C@@H]3CCC[C@H]3N(C)C)n2)cc1 (stereo in doubt; (R)-14b)
MDCK
  Papp: 9.3 ×10⁻⁶ cm/s

## CN=[S+](C)([O-])c1ccc(Nc2ncc(C(F)(F)F)c(N[C@@H]3CCC[C@H]3N(C)C)n2)cc1 (stereo in doubt; (S)-14a)
[5]
  Vd: 13 L/kg
[6]
  clearance: 74 mL/min/kg
MDCK
  Papp: 5.1 ×10⁻⁶ cm/s
Rattus norvegicus
  Cp(f): 76 nM
[10]
  bioavailability: 100%
[11]
  Cmax: 720 nM
[7]
  fraction unbound at 1 ug/mL: 0.36
[8]
  logD: 1.7
[9]
  MRT: 2.3 h
[12]
  AUC(0-inf): 5 µM·h

## CCN=[S+](C)([O-])c1ccc(Nc2ncc(C(F)(F)F)c(N[C@@H]3CCC[C@H]3N(C)C)n2)cc1 (stereo in doubt; (S)-14b)
MDCK
  Papp: 8.3 ×10⁻⁶ cm/s
